Test results as given in paper PMC2818876 (Journal of the American Chemical Society, 2010).

Assays:
[1] = tested on: SK-Mel-2 cells; assay: Cellular uptake and distribution by confocal Raman microscopy of live cells; assay type: cell-based, Human; conditions: data not shown
[2] = Circular dichroism spectroscopy, secondary structure in water/TFE solutions; assay type: physicochemical; conditions: 40 μM peptide, 25 °C, CDPro (average of CONTINLL, SELCON3, CDSSTR)
Outline: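 Stock 20 mM in water (pH 7), stored at 4°C for ≤10 days and quantified by A280 (ε280 = 11,000 M−1.cm−1). CD recorded in a 1 mm quartz cell over 180–250 nm at 100 nm/min with 1 s response, 40 μM peptide, 25 °C. Eight scans averaged and background-corrected for water/TFE. Fractions from the CDPro SP37A reference set.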

In the case of `CC[C@H](C)[C@H](NC(=O)[C@H](CCCCN)NC(=O)[C@@H](NC(=O)[C@H](CCC(N)=O)NC(=O)[C@@H](N)CCCNC(=N)N)[C@@H](C)CC)C(=O)N[C@@H](Cc1c[nH]c2ccccc12)C(=O)N[C@@H](Cc1ccccc1)C(=O)N[C@@H](CCC(N)=O)C(=O)N[C@@H](CC(N)=O)C(=O)N[C@@H](CCCNC(=N)N)C(=O)N[C@@H](CCCNC(=N)N)C(=O)N[C@@H](CCSC)C(=O)N[C@@H](CCCCN)C(=O)N[C@@H](Cc1c[nH]c2ccccc12)C(=O)N[C@@H](CCCCN)C(=O)N[C@@H](CCCCN)C(N)=O` [penetratin-Fh], the “Peptide uptake by cells at 4°C” value ([1]; 4°C, confocal Raman microscopy) was “did not observe peptide uptake”, the “Concentration dependence of the rate of accumulation in cell nuclei” value ([1]; range 25–300 μM, RT) was “only weakly dependent on concentration” and the “α-helix structure (CD modeling)” value ([2]; 100% TFE) was 25%. The “Random coil character (CD modeling)” value ([2]; 100% water) was 54%, the “α-helix structure (CD modeling)” value ([2]; 100% water) was 3% and the “β-strand structure (CD modeling)” value ([2]; 100% water) was 21%.
